Source: ChEMBL document CHEMBL4689842, “EUbOPEN Chemogenomics Library wave 1” (2021)

Key:
Assay type in all cases: toxicity, cell-based
U2OS [1] = experiment: Multiplex assay against U2OS; details: human
Method in brief: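 Live cells carried four stains from seeding: Hoechst33342, BioTracker Green Microtubule Cytoskeleton Dye, MitoTracker Red and Annexin V Alexa Fluor 680. They were imaged on a CQ1 microscope at 37°C and 5% CO2 after compound addition. Using CellPathfinder machine-learning gating, cells were split into Hoechst high-intensity objects or normal cells, normal cells into healthy, pyknosed or fragmented nuclei, and pyknosed cells into mitotic or apoptotic; tubulin, mitochondrial-mass and membrane-permeability phenotypes are per cents of healthy-nucleus cells.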

U2OS [2] = experiment: Incucyte cell viability with U2OS; details: human, 10 µM, compound concentration 10 uM; also: filed as whole numbers so only -1 and 0 and 1 occur
HEK-293T = experiment: Incucyte cell viability with HEK293T; details: human, 10 µM, compound concentration 10 uM; also: filed as whole numbers so only -1 and 0 and 1 occur
[3] = 12 h, 1 µM, compound concentration 1 uM, replicate 1
[4] = 12 h, 1 µM, compound concentration 1 uM, replicate 2
[5] = 12 h, 10 µM, compound concentration 10 uM, replicate 1
[6] = 12 h, 10 µM, compound concentration 10 uM, replicate 2
[7] = 24 h, 1 µM, compound concentration 1 uM, replicate 1
[8] = 24 h, 1 µM, compound concentration 1 uM, replicate 2
[9] = 24 h, 10 µM, compound concentration 10 uM, replicate 1
[10] = 24 h, 10 µM, compound concentration 10 uM, replicate 2
[11] = 0 h, replicate number 1, timepoint 0 hours
[12] = 6 h, replicate number 1, timepoint 6 hours
[13] = 24 h, replicate number 1, timepoint 24 hours

CCOc1ccn(-c2ccc(F)cc2)c(=O)c1C(=O)Nc1ccc(Oc2ccnc(N)c2Cl)c(F)c1 [BMS-777607]
Population Apoptotic (%) (U2OS [1]; [3]): 41% | Population Healthy Nuclei (%) (U2OS [1]; [3]): 88% | Population Hoechst High Intensity Objects (%) (U2OS [1]; [3]): 4% | Population Membrane Permeable-Phenotype (%) (U2OS [1]; [3]): 35% | Population Mitochondria Different-Phenotype (%) (U2OS [1]; [3]): 11% | Population Mitotic Cells (%) (U2OS [1]; [3]): 58% | Population Normal (%) (U2OS [1]; [3]): 95% | Population Pyknosed Nuclei (%) (U2OS [1]; [3]): 6% | Total Cell Count (U2OS [1]; [3]): 190 | Population Apoptotic (%) (U2OS [1]; [4]): 28% | Population Fragmented Nuclei (%) (U2OS [1]; [4]): 4% | Population Healthy Nuclei (%) (U2OS [1]; [4]): 86% | Population Hoechst High Intensity Objects (%) (U2OS [1]; [4]): 13% | Population Membrane Permeable-Phenotype (%) (U2OS [1]; [4]): 40% | Population Mitochondria Different-Phenotype (%) (U2OS [1]; [4]): 31% | Population Mitotic Cells (%) (U2OS [1]; [4]): 71% | Population Normal (%) (U2OS [1]; [4]): 86% | Population Pyknosed Nuclei (%) (U2OS [1]; [4]): 8% | Population Tubulin-Different-Phenotype (%) (U2OS [1]; [4]): 18% | Total Cell Count (U2OS [1]; [4]): 94 | Population Apoptotic (%) (U2OS [1]; [5]): 66% | Population Fragmented Nuclei (%) (U2OS [1]; [5]): 2% | Population Healthy Nuclei (%) (U2OS [1]; [5]): 91% | Population Hoechst High Intensity Objects (%) (U2OS [1]; [5]): 1% | Population Membrane Permeable-Phenotype (%) (U2OS [1]; [5]): 5% | Population Mitochondria Different-Phenotype (%) (U2OS [1]; [5]): 33% | Population Mitotic Cells (%) (U2OS [1]; [5]): 33% | Population Normal (%) (U2OS [1]; [5]): 98% | Population Pyknosed Nuclei (%) (U2OS [1]; [5]): 6% | Population Tubulin-Different-Phenotype (%) (U2OS [1]; [5]): 29% | Total Cell Count (U2OS [1]; [5]): 193 | Population Apoptotic (%) (U2OS [1]; [6]): 0% | Population Fragmented Nuclei (%) (U2OS [1]; [6]): 6% | Population Healthy Nuclei (%) (U2OS [1]; [6]): 89% | Population Hoechst High Intensity Objects (%) (U2OS [1]; [6]): 16% | Population Mitochondria Different-Phenotype (%) (U2OS [1]; [6]): 30% | Population Mitotic Cells (%) (U2OS [1]; [6]): 100% | Population Normal (%) (U2OS [1]; [6]): 83% | Population Pyknosed Nuclei (%) (U2OS [1]; [6]): 4% | Population Tubulin-Different-Phenotype (%) (U2OS [1]; [6]): 37% | Total Cell Count (U2OS [1]; [6]): 118 | Population Apoptotic (%) (U2OS [1]; [7]): 57% | Population Fragmented Nuclei (%) (U2OS [1]; [7]): 7% | Population Healthy Nuclei (%) (U2OS [1]; [7]): 85% | Population Hoechst High Intensity Objects (%) (U2OS [1]; [7]): 3% | Population Membrane Permeable-Phenotype (%) (U2OS [1]; [7]): 37% | Population Mitochondria Different-Phenotype (%) (U2OS [1]; [7]): 23% | Population Mitotic Cells (%) (U2OS [1]; [7]): 42% | Population Normal (%) (U2OS [1]; [7]): 96% | Population Pyknosed Nuclei (%) (U2OS [1]; [7]): 7% | Population Tubulin-Different-Phenotype (%) (U2OS [1]; [7]): 16% | Total Cell Count (U2OS [1]; [7]): 196 | Population Apoptotic (%) (U2OS [1]; [8]): 36% | Population Fragmented Nuclei (%) (U2OS [1]; [8]): 6% | Population Healthy Nuclei (%) (U2OS [1]; [8]): 81% | Population Hoechst High Intensity Objects (%) (U2OS [1]; [8]): 10% | Population Membrane Permeable-Phenotype (%) (U2OS [1]; [8]): 28% | Population Mitochondria Different-Phenotype (%) (U2OS [1]; [8]): 35% | Population Mitotic Cells (%) (U2OS [1]; [8]): 63% | Population Normal (%) (U2OS [1]; [8]): 89% | Population Pyknosed Nuclei (%) (U2OS [1]; [8]): 12% | Population Tubulin-Different-Phenotype (%) (U2OS [1]; [8]): 20% | Total Cell Count (U2OS [1]; [8]): 101 | Population Apoptotic (%) (U2OS [1]; [9]): 26% | Population Fragmented Nuclei (%) (U2OS [1]; [9]): 3% | Population Healthy Nuclei (%) (U2OS [1]; [9]): 91% | Population Hoechst High Intensity Objects (%) (U2OS [1]; [9]): 1% | Population Membrane Permeable-Phenotype (%) (U2OS [1]; [9]): 5% | Population Mitochondria Different-Phenotype (%) (U2OS [1]; [9]): 27% | Population Mitotic Cells (%) (U2OS [1]; [9]): 73% | Population Normal (%) (U2OS [1]; [9]): 98% | Population Pyknosed Nuclei (%) (U2OS [1]; [9]): 5% | Population Tubulin-Different-Phenotype (%) (U2OS [1]; [9]): 30% | Total Cell Count (U2OS [1]; [9]): 263 | Population Apoptotic (%) (U2OS [1]; [10]): 12% | Population Fragmented Nuclei (%) (U2OS [1]; [10]): 2% | Population Healthy Nuclei (%) (U2OS [1]; [10]): 90% | Population Hoechst High Intensity Objects (%) (U2OS [1]; [10]): 8% | Population Membrane Permeable-Phenotype (%) (U2OS [1]; [10]): 8% | Population Mitochondria Different-Phenotype (%) (U2OS [1]; [10]): 34% | Population Mitotic Cells (%) (U2OS [1]; [10]): 87% | Population Normal (%) (U2OS [1]; [10]): 91% | Population Pyknosed Nuclei (%) (U2OS [1]; [10]): 6% | Population Tubulin-Different-Phenotype (%) (U2OS [1]; [10]): 36% | Total Cell Count (U2OS [1]; [10]): 133 | Growth Rate (U2OS [2]; [11]): 1 | Growth Rate (U2OS [2]; 0 h, replicate number 2, timepoint 0 hours): 0 | Growth Rate (U2OS [2]; [12]): 0 | Growth Rate (U2OS [2]; 12 h, replicate number 1, timepoint 12 hours): 0 | Growth Rate (U2OS [2]; 18 h, replicate number 1, timepoint 18 hours): 0 | Growth Rate (U2OS [2]; [13]): 0 | Growth Rate (HEK-293T; [11]): 1 | Growth Rate (HEK-293T; [12]): 0 | Growth Rate (HEK-293T; 12 h, replicate number 2, timepoint 12 hours): 1 | Growth Rate (HEK-293T; [13]): 1 | Growth Rate (HEK-293T; 24 h, replicate number 2, timepoint 24 hours): 0
